Experimental data collected from several papers.
Compare with care: the assays were run in different laboratories.
PIK3CA H1047Y: Phosphatidylinositol 4,5-bisphosphate 3-kinase catalytic subunit alpha isoform (PIK3CA, Homo sapiens, UniProt P42336, H1047Y)
PIK3CA: Phosphatidylinositol 4,5-bisphosphate 3-kinase catalytic subunit alpha isoform (PIK3CA, Homo sapiens, UniProt P42336)
PIK3CA C420R: Phosphatidylinositol 4,5-bisphosphate 3-kinase catalytic subunit alpha isoform (PIK3CA, Homo sapiens, UniProt P42336, C420R)
PIK3CA E545A: Phosphatidylinositol 4,5-bisphosphate 3-kinase catalytic subunit alpha isoform (PIK3CA, Homo sapiens, UniProt P42336, E545A)
PIK3CA E545K: Phosphatidylinositol 4,5-bisphosphate 3-kinase catalytic subunit alpha isoform (PIK3CA, Homo sapiens, UniProt P42336, E545K)
PIK3CA E542K: Phosphatidylinositol 4,5-bisphosphate 3-kinase catalytic subunit alpha isoform (PIK3CA, Homo sapiens, UniProt P42336, E542K)
PIK3CA H1047L: Phosphatidylinositol 4,5-bisphosphate 3-kinase catalytic subunit alpha isoform (PIK3CA, Homo sapiens, UniProt P42336, H1047L)
PIK3CA M1043I: Phosphatidylinositol 4,5-bisphosphate 3-kinase catalytic subunit alpha isoform (PIK3CA, Homo sapiens, UniProt P42336, M1043I)
PIK3CA Q546K: Phosphatidylinositol 4,5-bisphosphate 3-kinase catalytic subunit alpha isoform (PIK3CA, Homo sapiens, UniProt P42336, Q546K)

SMILES	target	assay	setting	remaining binding [%]
C[C@@H](c1ccc(-n2cnc3c(N)ncnc32)cc1)N1CCc2nn(C)c(Cc3ccccc3)c2C1=O	PIK3CA H1047Y	binding, competition with immobilised ligand	0.1 µM	78
CN1CC[C@H](c2c(O)cc(O)c3c(=O)cc(-c4ccccc4Cl)oc23)[C@H](O)C1	PIK3CA	cell-free assay, competition with immobilised ligand	10 µM	97
COc1cnc(Nc2cccc(S(N)(=O)=O)c2)nc1N1CCN(c2ccccc2)CC1	PIK3CA C420R	binding, competition with immobilised ligand	1 µM	95
CN(c1nccc(-c2cnn3ncccc23)n1)C1CC1	PIK3CA E545A	binding	1 µM	100
CN(c1ccnc(CNc2nc(Nc3ccc4c(c3)CC(=O)N4)ncc2C(F)(F)F)n1)S(C)(=O)=O	PIK3CA E545K	cell-free assay, competition with immobilised ligand	1 µM	100
COc1ccnn2ncc(-c3ccnc(N(C)C)n3)c12	PIK3CA E542K	binding	1 µM	95
C=CC(=O)N1CCC(C(=O)NCC(=O)N2CCN(c3nc(-c4cnc(N)nc4C(F)F)nc(N4CCOCC4)n3)CC2)CC1	PIK3CA E545K	binding, competition with immobilised ligand	1 µM	0
C[C@@H]1CN(c2cc(-c3n[nH]c4ccc(OC5(C)CC5)cc34)ncn2)C[C@H](C)O1	PIK3CA H1047L	cell-free assay, competition with immobilised ligand	0.1 µM	87
c1cncc(-c2cccc(Nc3nccc(NC4CCCCC4)n3)c2)c1	PIK3CA H1047Y	binding, competition with immobilised ligand	10 µM	89
CCN1CCN(Cc2ccc(C(=O)Nc3ccc(C)c(Oc4ccc5c(c4)CC(=O)N5)c3)cc2C(F)(F)F)CC1	PIK3CA E542K	binding, competition with immobilised ligand	1 µM	100
O=C(NCCCN1CCOCC1)c1ccc(Nc2nccc(-c3cc4ccccc4s3)n2)cc1	PIK3CA C420R	binding, competition with immobilised ligand	1 µM	89
CC1CCCN1c1nccc(-c2cnn3ncccc23)n1 (centres unmarked)	PIK3CA H1047Y	binding	1 µM	88
CN1CCN(c2ccc(Nc3nccc(-c4ccccc4)n3)cc2C(F)(F)F)CC1	PIK3CA M1043I	binding	10 µM	92
CN(CCCC(F)(F)F)c1nccc(-c2cnn3ncccc23)n1	PIK3CA H1047L	binding	1 µM	100
O=C(NCC1CCOCC1)c1n[nH]cc1NC(=O)c1c(F)cccc1F	PIK3CA Q546K	binding, competition with immobilised ligand	1 µM	77
C[C@@H]1CCN(c2nccc(-c3cnn4ncccc34)n2)C1	PIK3CA H1047Y	binding	1 µM	93
NS(=O)(=O)c1cc(NC(=O)C2(c3ccccc3Cl)CC2)ccc1Oc1cccc(Cl)c1	PIK3CA H1047Y	cell-free assay, competition with immobilised ligand	1 µM	76
O=C(c1ccc(Nc2ncc(Cl)c(-c3ccc(Cl)s3)n2)cc1)N1CCC(N2CCCC2)CC1	PIK3CA H1047L	binding, competition with immobilised ligand	1 µM	100

SMILES	target	assay	setting	remaining binding [%]
N[C@H]1CCN(c2nccc(-c3cnn4ncccc34)n2)C1	PIK3CA H1047Y	binding	1 µM	56
Cc1noc([C@H]2C[C@@H](c3ccc(C(F)(F)F)cc3)CN(C(=O)N3CCS(=O)(=O)C3)C2)n1	PIK3CA M1043I	cell-free assay, competition with immobilised ligand	1 µM	100
CCN(CC)Cc1cc(Nc2ccnc3cc(Cl)ccc23)ccc1O	PIK3CA	cell-free assay, competition with immobilised ligand	0.1 µM	97
CS(=O)(=O)NCC[C@H](NC(=O)c1cncc2c1cnn2-c1ccc(F)cc1)c1ccnc(S(C)(=O)=O)c1	PIK3CA	cell-free assay, competition with immobilised ligand	1 µM	83
COc1cnc(Nc2cccc(S(N)(=O)=O)c2)nc1N1CCN(c2ccccc2)C(=O)C1	PIK3CA E545K	binding, competition with immobilised ligand	1 µM	65
O=C(Nc1c[nH]nc1C(=O)NC1CCNCC1)c1cc(F)cc(F)c1	PIK3CA H1047Y	binding, competition with immobilised ligand	1 µM	100
Nc1ncc2c(n1)-c1c([nH]c3ccc(C#CC4CC4)cc13)CCCC2	PIK3CA E542K	binding, competition with immobilised ligand	1 µM	91
O=C(c1ccc(Nc2ncc(Cl)c(-c3cc4ccccc4s3)n2)cc1)N1CCC(N2CCCC2)CC1	PIK3CA E542K	binding, competition with immobilised ligand	1 µM	97
C[C@H](c1cccc(C#N)c1)n1cc(Cl)cc(C(N)=O)c1=N	PIK3CA Q546K	cell-free assay, competition with immobilised ligand	1 µM	100
COc1ncc2cc3ccccc3nc2c1C#N	PIK3CA	cell-free assay, competition with immobilised ligand	5 µM	100
CN1CCN(c2ccc(Nc3nccc(-c4cccc([N+](=O)[O-])c4)n3)cc2C(F)(F)F)CC1	PIK3CA Q546K	binding	10 µM	37
CS(=O)(=O)N1CCCC(NC(=O)[C@H](CCC2CCCCC2)NC(=O)c2ccc(CNC(=O)c3cnc4ccccn34)cc2)C1 (some centres unmarked)	PIK3CA	binding, competition with immobilised ligand	1 µM	37
CNC(=O)[C@@H]1CC[C@@H](n2c(-c3ccc4cnccc4c3)nc3ccc(C(=O)NCc4cccc(C(N)=O)c4)cc32)C1	PIK3CA E542K	binding, competition with immobilised ligand	1 µM	100
O=C(NCCCN1CCOCC1)c1ccc(Nc2ncc(Cl)c(-c3ccc(Cl)s3)n2)cc1	PIK3CA H1047Y	binding, competition with immobilised ligand	1 µM	95
CCCOc1ccc([C@H]2[C@H](C(=O)O)[C@@H](c3ccc4c(c3)OCO4)CN2CC(=O)Nc2c(CC)cccc2CC)cc1	PIK3CA E545A	cell-free assay, competition with immobilised ligand	1 µM	92
CN(C)c1nccc(-c2cnc3ncccn23)n1	PIK3CA E545K	binding	1 µM	82
O=C(c1ccc(Nc2nccc(-c3cc4ccccc4s3)n2)cc1)N1CCC(N2CCCC2)CC1	PIK3CA E545K	binding, competition with immobilised ligand	1 µM	82
